Laboratory results taken from ChEMBL document CHEMBL1146220, “Rational optimization of the binding affinity of CD4 targeting peptidomimetics with potential anti HIV activity” (J Med Chem, 2007).
Numbered stars: 1 amine (or outer) side, 2 acyl side, 3 side chain; on linkers, the order of the positions; unused ones are H or OH. Square brackets hold non-standard residues; d marks the D form. Peptide text beside a SMILES is read from it. * marks the point of attachment. Acetyl(2-naphthyloxy) = O=C(COc1ccc2ccccc2c1)*; Alaninol(O-CO) = C[C@@H](COC(=O)[*:2])N[*:1]; NH(1-Adamantyl) = C1C2CC3CC1CC(N*)(C2)C3; X1 = O=C(OC[C@@H]1CCCN1[*:1])[*:2]; X2 = S=C(NC1CC1)OC[C@@H]1CCCN1*; X3 = O=C(COc1cccc2cccnc12)*; NHcHex = C1CCC(N*)CC1; NHcPent = C1CCC(N*)C1; NHtBu = CC(C)(C)N*

Tests used:
[1] = target: T-cell surface glycoprotein CD4 (Homo sapiens, UniProt P01730); assay: Binding affinity to CD4 by SPR assay
Procedure, shortened: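 Test ligands passed over the CD4 SPR surface at a series of concentrations, recording the concentration-dependent maximum response units (RU). Surface regenerated between runs with short pulses of 100 mM H3PO4. Only the lower concentrations (generally up to 50 µM) fitting a one-site binding model were used. KD was taken as the concentration at RUmax/2.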

[2] = Half life by pronase digestion assay; assay type: ADME; details: pronase (protease digestion)
Procedure, shortened: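 Pronase digestion was run at 37 °C. Aliquots were taken at 5, 10, 15, 20 and 30 min and quenched with 1 M acetic acid. Hydrolysis products were identified as M+H+/Na+/K+ ions, and t1/2 was derived from the disappearance time course.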

| Compound | Kd [1] | half-life [2] |
| --- | --- | --- |
| CC(C)[C@H](NC(=O)[C@H](CCCCN)NC(=O)COc1cccc2cccnc12)C(=O)NCC(=O)N[C@H](C(=O)N[C@@H](C)COC(=O)NC(C)(C)C)[C@@H](C)O (X3-KVGT[Alaninol(O-CO)]-NHtBu) | 13 µM |  |
| CC(C)[C@H](NC(=O)[C@H](CCCCN)NC(=O)COc1cccc2cccnc12)C(=O)NCC(=O)N[C@H](C(=O)N1CCC[C@H]1COC(=O)NC(C)(C)C)[C@@H](C)O (X3-KVGT[X1]-NHtBu) | 26 µM |  |
| CC(C)[C@H](NC(=O)[C@H](CCCCN)NC(=O)COc1ccc2ccccc2c1)C(=O)NCC(=O)N[C@H](C(=O)N[C@@H](C)COC(=O)NC(C)(C)C)C(C)O (single isomer, unassigned) | 20 µM |  |
| CC(C)[C@H](NC(=O)[C@H](CCCCN)NC(=O)COc1ccc2ccccc2c1)C(=O)NCC(=O)N[C@H](C(=O)N1CCC[C@H]1COC(=S)NC1CC1)[C@@H](C)O ({Acetyl(2-naphthyloxy)}-KVGT-X2) | 27 µM |  |
| CC(C)[C@H](NC(=O)[C@H](CCCCN)NC(=O)COc1ccc2ccccc2c1)C(=O)NCC(=O)N[C@H](C(=O)N[C@@H](C)COC(=O)NC1CCCC1)[C@@H](C)O ({Acetyl(2-naphthyloxy)}-KVGT[Alaninol(O-CO)]-NHcPent) | 62 µM |  |
| CC(C)[C@H](NC(=O)[C@H](CCCCN)NC(=O)COc1ccc2ccccc2c1)C(=O)NCC(=O)N[C@H](C(=O)N[C@@H](C)COC(=O)NC12CC3CC(CC(C3)C1)C2)[C@@H](C)O ({Acetyl(2-naphthyloxy)}-KVGT[Alaninol(O-CO)]-{NH(1-Adamantyl)}) | 80 µM |  |
| CC(C)[C@H](NC(=O)[C@H](CCCCN)NC(=O)COc1ccc2ccccc2c1)C(=O)NCC(=O)N[C@H](C(=O)N1CCC[C@H]1COC(=O)NC1CCCCC1)[C@@H](C)O ({Acetyl(2-naphthyloxy)}-KVGT[X1]-NHcHex) | 35 µM | 27.3 min |
| CC(C)[C@H](NC(=O)[C@H](CCCCN)NC(=O)COc1ccc2ccccc2c1)C(=O)NCC(=O)N[C@H](C(=O)N1CCC[C@H]1COC(=O)NC1CCCC1)[C@@H](C)O ({Acetyl(2-naphthyloxy)}-KVGT[X1]-NHcPent) | 16 µM |  |
| CC(C)[C@H](NC(=O)[C@H](CCCCN)NC(=O)COc1ccc2ccccc2c1)C(=O)NCC(=O)N[C@H](C(=O)N1CCC[C@H]1COC(=O)NC(C)(C)C)[C@@H](C)O ({Acetyl(2-naphthyloxy)}-KVGT[X1]-NHtBu) | 6 µM |  |
| CCOC(=O)CNC(=O)OC[C@@H]1CCCN1C(=O)[C@@H](NC(=O)CNC(=O)[C@@H](NC(=O)[C@H](CCCCN)NC(=O)COc1ccc2ccccc2c1)C(C)C)[C@@H](C)O ({Acetyl(2-naphthyloxy)}-KVGT[X1]G-OEt) | 26 µM | 23 min |
| H-NMWQKVGTPL-OH | 6000 µM | 6 min |
